Experiments:
Type in all cases: functional, cell-based
A549 = assay: Cytotoxicity against human A549 cells after 24 hrs by MTT assay; conditions: Homo sapiens, A549, 24 h; read-out: IC50
Summary of the method: (§1)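 Cell lines from the Navy Medical College, seeded at 8000 cells/well in 96-well plates. Compounds dissolved in DMSO (stock 10 g/L) and freshly diluted in medium. Dilutions were added in duplicate 24 h after seeding, with incubation continued at 37 °C. Viability read by MTT. IC50 taken as the concentration giving 50% growth inhibition, determined following NCCLS recommendations.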

[1] = Cytotoxicity against human QGY7701 cells after 24 hrs by MTT assay; conditions: QGY7701, 24 h; summary of the method: as §1
HeLa = assay: Cytotoxicity against human HeLa cells after 24 hrs by MTT assay; summary of the method: as §1
SW480 = assay: Cytotoxicity against human SW480 cells after 24 hrs by MTT assay; conditions: SW480, 24 h; summary of the method: as §1
[2] = Homo sapiens, HeLa, 24 h, read-out: IC50

SMILES | IC50 (A549) | IC50 [1] | IC50 (HeLa; [2]) | IC50 (SW480) | IC50 (HeLa; hela)
C=CC1=C(C(=O)NCc2ccccc2)C(c2ccc(F)cc2)OC1 (centres undefined) | > 100 µM | 67.6 µM | > 100 µM | > 100 µM | 
C=CC1=C(C(=O)O)C(c2ccc(F)cc2)OC1 (centres undefined) | > 100 µM | > 100 µM | 67.4 µM | > 100 µM | 
C=CC1=C(C(=O)O)C(c2ccc(Cl)c(Cl)c2)OC1 (centres undefined) | > 100 µM | > 100 µM | 10.3 µM | > 100 µM | 
C=CC1=C(C(=O)O)C(c2ccc(OC)cc2)OC1 (centres undefined) | > 100 µM | > 100 µM | 44.3 µM | > 100 µM | 
C=CC1=C(C(=O)O)C(c2ccc(OC)c(OC)c2)OC1 (centres undefined) | > 100 µM | > 100 µM | 18 µM | > 100 µM | 
C=CC1=C(C(=O)Nc2ccccc2)C(c2ccc(F)cc2)OC1 (centres undefined) | > 100 µM | 46.7 µM | > 100 µM | > 100 µM | 
C=CC1=C(C(=O)Nc2cccc(C)c2)C(c2ccc(F)cc2)OC1 (centres undefined) | > 100 µM | 56.4 µM |  | > 100 µM | Not Active
C=CC1=C(C(=O)Nc2ccc(C)cc2)C(c2ccc(F)cc2)OC1 (centres undefined) | > 100 µM | 59.2 µM | > 100 µM | > 100 µM | 
C=CC1=C(C(=O)Nc2ccccc2OC)C(c2ccc(F)cc2)OC1 (centres undefined) | > 100 µM | 52.8 µM | > 100 µM | > 100 µM | 
C=CC1=C(C(=O)NCc2ccc(C)cc2)C(c2ccc(F)cc2)OC1 (centres undefined) | > 100 µM | 62.1 µM | > 100 µM | > 100 µM | 
C=CC1=C(C(=O)NCc2ccc(OC)c(OC)c2)C(c2ccc(F)cc2)OC1 (centres undefined) | > 100 µM | 87.3 µM | > 100 µM | > 100 µM | 
C=CC1=C(C(=O)NCc2ccccc2F)C(c2ccc(F)cc2)OC1 (centres undefined) | > 100 µM | 51.4 µM | > 100 µM | > 100 µM | 
C=CC1=C(C(=O)NCc2ccc(Cl)cc2)C(c2ccc(F)cc2)OC1 (centres undefined) | > 100 µM | 36.9 µM | > 100 µM | > 100 µM | 
C=CC1=C(C(=O)NCCc2ccc(F)cc2)C(c2ccc(F)cc2)OC1 (centres undefined) | > 100 µM | 29.7 µM | > 100 µM | 36 µM | 
C=CC1=C(C(=O)NCCc2ccccc2F)C(c2ccc(F)cc2)OC1 (centres undefined) | > 100 µM | 35.1 µM | > 100 µM | > 100 µM | 
C=CC1=C(C(=O)NCCc2cccc(F)c2)C(c2ccc(F)cc2)OC1 (centres undefined) | > 100 µM | 59.8 µM | > 100 µM | > 100 µM | 
C=CC1=C(C(=O)NCCc2cccc(OC)c2)C(c2ccc(F)cc2)OC1 (centres undefined) | > 100 µM | 87.2 µM |  | > 100 µM | Not Active
C=CC1=C(C(=O)NC2CCCCC2)C(c2ccc(F)cc2)OC1 (centres undefined) | > 100 µM | 40.5 µM | > 100 µM | > 100 µM | 
C=CC1=C(C(=O)NCCC)C(c2ccc(F)cc2)OC1 (centres undefined) | > 100 µM | > 100 µM | > 100 µM | > 100 µM | 
C=CC1=C(C(=O)NCCCCC)C(c2ccc(F)cc2)OC1 (centres undefined) | > 100 µM | > 100 µM | > 100 µM | > 100 µM | 

SMILES | IC50 (A549) | IC50 [1] | IC50 (HeLa; [2]) | IC50 (SW480) | IC50 (HeLa; hela)
C=CC1=C(C(=O)NCC(C)C)C(c2ccc(F)cc2)OC1 (centres undefined) | > 100 µM | > 100 µM | > 100 µM | > 100 µM | 
C=CC1=C(C(=O)NC(C)(C)C)C(c2ccc(F)cc2)OC1 (centres undefined) | > 100 µM | > 100 µM | > 100 µM | > 100 µM | 
C=CC1=C(C(=O)Nc2ccccc2)C(c2ccc(Cl)c(Cl)c2)OC1 (centres undefined) | > 100 µM | > 100 µM | > 100 µM | > 100 µM | 
C=CC1=C(C(=O)Nc2ccccc2OC)C(c2ccc(Cl)c(Cl)c2)OC1 (centres undefined) | > 100 µM | > 100 µM | > 100 µM | > 100 µM | 
C=CC1=C(C(=O)NCc2ccccc2)C(c2ccc(Cl)c(Cl)c2)OC1 (centres undefined) | > 100 µM | > 100 µM | > 100 µM | > 100 µM | 
C=CC1=C(C(=O)NCCC)C(c2ccc(Cl)c(Cl)c2)OC1 (centres undefined) | > 100 µM | 31.3 µM | > 100 µM | > 100 µM | 
C=CC1=C(C(=O)NCCCCC)C(c2ccc(Cl)c(Cl)c2)OC1 (centres undefined) | > 100 µM | > 100 µM | > 100 µM | 27.5 µM | 
C=CC1=C(C(=O)NCC(C)C)C(c2ccc(Cl)c(Cl)c2)OC1 (centres undefined) | > 100 µM | > 100 µM | 60.1 µM | > 100 µM | 
C=CC1=C(C(=O)NC(C)(C)C)C(c2ccc(Cl)c(Cl)c2)OC1 (centres undefined) | > 100 µM | > 100 µM | > 100 µM | > 100 µM | 
C=CC1=C(C(=O)Nc2ccccc2)C(c2ccc(OC)cc2)OC1 (centres undefined) | > 100 µM | > 100 µM | > 100 µM | > 100 µM | 
C=CC1=C(C(=O)Nc2cccc(C)c2)C(c2ccc(OC)cc2)OC1 (centres undefined) | > 100 µM | > 100 µM | > 100 µM | > 100 µM | 
C=CC1=C(C(=O)Nc2ccc(C)cc2)C(c2ccc(OC)cc2)OC1 (centres undefined) | > 100 µM | > 100 µM | > 100 µM | > 100 µM | 
C=CC1=C(C(=O)Nc2ccccc2OC)C(c2ccc(OC)cc2)OC1 (centres undefined) | > 100 µM | > 100 µM | > 100 µM | > 100 µM | 
C=CC1=C(C(=O)Nc2ccc(OCC)cc2)C(c2ccc(OC)cc2)OC1 (centres undefined) | 17.6 µM | > 100 µM | > 100 µM | > 100 µM | 
C=CC1=C(C(=O)NCc2ccccc2)C(c2ccc(OC)cc2)OC1 (centres undefined) | > 100 µM | > 100 µM | > 100 µM | 39.5 µM | 
C=CC1=C(C(=O)NCc2ccc(C)cc2)C(c2ccc(OC)cc2)OC1 (centres undefined) | > 100 µM | 43.1 µM | 15.8 µM | 31.7 µM | 
C=CC1=C(C(=O)NCc2ccc(OC)c(OC)c2)C(c2ccc(OC)cc2)OC1 (centres undefined) | > 100 µM | > 100 µM | > 100 µM | 13.5 µM | 
C=CC1=C(C(=O)NCc2ccccc2F)C(c2ccc(OC)cc2)OC1 (centres undefined) | > 100 µM | > 100 µM | > 100 µM | > 100 µM | 
C=CC1=C(C(=O)NCc2ccc(Cl)cc2)C(c2ccc(OC)cc2)OC1 (centres undefined) | > 100 µM | > 100 µM | > 100 µM | > 100 µM | 
C=CC1=C(C(=O)NCCc2ccc(F)cc2)C(c2ccc(OC)cc2)OC1 (centres undefined) | > 100 µM | > 100 µM | > 100 µM | > 100 µM | 

SMILES | IC50 (A549) | IC50 [1] | IC50 (HeLa; [2]) | IC50 (SW480) | IC50 (HeLa; hela)
C=CC1=C(C(=O)NCCc2ccccc2F)C(c2ccc(OC)cc2)OC1 (centres undefined) | > 100 µM | > 100 µM | 37.5 µM | > 100 µM | 
C=CC1=C(C(=O)NCCc2cccc(F)c2)C(c2ccc(OC)cc2)OC1 (centres undefined) | > 100 µM | > 100 µM | 31.4 µM | > 100 µM | 
C=CC1=C(C(=O)NCCc2cccc(OC)c2)C(c2ccc(OC)cc2)OC1 (centres undefined) | > 100 µM | > 100 µM | > 100 µM | > 100 µM | 
C=CC1=C(C(=O)NC2CCCCC2)C(c2ccc(OC)cc2)OC1 (centres undefined) | > 100 µM | > 100 µM | 24.8 µM | > 100 µM | 
C=CC1=C(C(=O)NCCC)C(c2ccc(OC)cc2)OC1 (centres undefined) | > 100 µM | > 100 µM | 14 µM | > 100 µM | 
C=CC1=C(C(=O)NCCCCC)C(c2ccc(OC)cc2)OC1 (centres undefined) | 36.5 µM | > 100 µM | > 100 µM | > 100 µM | 
C=CC1=C(C(=O)NCC(C)C)C(c2ccc(OC)cc2)OC1 (centres undefined) | > 100 µM | > 100 µM | > 100 µM | > 100 µM | 
C=CC1=C(C(=O)NC(C)(C)C)C(c2ccc(OC)cc2)OC1 (centres undefined) | > 100 µM | > 100 µM | > 100 µM | > 100 µM | 
C=CC1=C(C(=O)Nc2ccccc2)C(c2ccc(OC)c(OC)c2)OC1 (centres undefined) | > 100 µM | > 100 µM | 5.03 µM | 45.1 µM | 
C=CC1=C(C(=O)NCc2ccccc2)C(c2ccc(OC)c(OC)c2)OC1 (centres undefined) | > 100 µM | > 100 µM | > 100 µM | > 100 µM | 
C=CC1=C(C(=O)NCc2ccc(C)cc2)C(c2ccc(OC)c(OC)c2)OC1 (centres undefined) | > 100 µM | 69.1 µM | > 100 µM | > 100 µM | 
C=CC1=C(C(=O)NCc2ccc(Cl)cc2)C(c2ccc(OC)c(OC)c2)OC1 (centres undefined) | > 100 µM | > 100 µM | > 100 µM | > 100 µM | 
C=CC1=C(C(=O)NC2CCCCC2)C(c2ccc(OC)c(OC)c2)OC1 (centres undefined) | > 100 µM | 7.49 µM | 5.54 µM | 19.1 µM | 
C=CC1=C(C(=O)NCCC)C(c2ccc(OC)c(OC)c2)OC1 (centres undefined) | > 100 µM | > 100 µM | > 100 µM | > 100 µM | 
C=CC1=C(C(=O)N2CCN(c3ccccc3OC)CC2)C(c2ccc(OC)cc2)OC1 (centres undefined) | 23 µM | 23.6 µM | > 100 µM | > 100 µM | 
C=CC1=C(C(=O)N2CCN(c3cccc(OC)c3)CC2)C(c2ccc(OC)cc2)OC1 (centres undefined) | 20.7 µM | 17.9 µM | 15.3 µM | 25 µM | 
C=CC1=C(C(=O)N2CCN(c3cccc(C)c3C)CC2)C(c2ccc(OC)cc2)OC1 (centres undefined) | 10.3 µM | > 100 µM | > 100 µM | 44.1 µM | 
C=CC1=C(C(=O)N2CCN(c3ccccc3Cl)CC2)C(c2ccc(OC)cc2)OC1 (centres undefined) | 35.3 µM | > 100 µM | > 100 µM | 13.1 µM | 
C=CC1=C(C(=O)N2CCN(c3cccc(Cl)c3)CC2)C(c2ccc(OC)cc2)OC1 (centres undefined) | 26.8 µM | > 100 µM | > 100 µM | > 100 µM | 
O=c1[nH]cc(F)c(=O)[nH]1 [FLUOROURACIL] |  | 14.3 µM | 16.3 µM | 15.7 µM | 

Source: ChEMBL document CHEMBL1932981, “Synthesis of novel 2, 5-dihydrofuran derivatives and evaluation of their anticancer activity” (Eur J Med Chem, 2012)
